# Experimental data pooled from the literature.
# Protocols differ between the studies behind these lines.
SMILES,system,conditions,endpoint,result
CC(C)(O)c1cn(-c2ccc(-c3cccc(S(C)(=O)=O)c3)cc2)c(C(C)(C)c2ccccc2Cl)n1,"male C57BL/6 mouse, serum","oral, 10 mg/kg",AUC,57 µM·h
CCc1cc(C(=O)NC)c2nccc(N3CCc4c(cc(Cn5ccnc5)cc4-c4cn(C)nc4C(F)(F)F)C3=O)c2c1,"male CD-1 mouse, plasma","oral, 150 mg/kg",AUC(0-inf),527000 ng·h/mL
OC[C@H]1O[C@@H](c2ccc(Cl)c(Cc3ccc(O[C@H]4CCOC4)cc3)c2)[C@H](O)[C@@H](O)[C@@H]1O,"CD-1 mouse, plasma","intravenous, 5 mg/kg",AUC,1450 ng·h/mL
COc1ccc2nccc(N3CCc4c(cc(Cn5ccnc5)cc4-c4cn(C)nc4C(F)(F)F)C3=O)c2c1,"male CD-1 mouse, plasma","intravenous, 3 mg/kg",AUC(0-inf),1840 ng·h/mL
CCN1CCN(Cc2cc(NC(=O)c3ccc(C)c(-c4ccc5nc(NC(=O)C6CC6)cn5n4)c3)cc(C(F)(F)F)c2)CC1,"Swiss mouse, plasma","intraperitoneal, 3 mg/kg",AUC,1070 ng·h/mL
C=CC(=O)N1CC2CC(n3nc(-c4ccc(C(=O)Nc5ccccn5)cc4)c4c(N)ncnc43)CC2C1 (stereo not drawn),"SCID mouse, plasma","oral, 1 mg/kg",AUC(0-t),175 ng·h/mL
Cc1noc([C@H](Cc2c[nH]cn2)NC(=O)CN(CCCc2ccccc2)CC(=O)O)n1,"male C57BL/6 mouse, plasma","intraperitoneal, 30 mg/kg",AUC,1900 ng·h/mL
CC(C)Oc1c(NC(=O)c2ccc(NC(=O)[C@H](CC(N)=O)NC(=O)c3ccc(NC(=O)c4ccc(C#N)cc4)cc3)cc2)ccc(C(=O)Nc2ccc(C(=O)O)cc2)c1O,"male CD-1 mouse, plasma","subcutaneous, 5 mg/kg, single dose",AUC,517 ng·h/mL
CC(C)(O)c1cn(-c2ccc(-c3cc(F)c(CO)c(S(C)(=O)=O)c3)cc2F)c(C(C)(C)c2c(Cl)cccc2Cl)n1,"male C57BL/6 mouse, serum","oral, 10 mg/kg",AUC,7.4 µM·h
CC[C@H](C)[C@@H]1NC(=O)[C@@](C)(NC(=O)[C@H](CCCNC(=N)N)NC(=O)[C@H](CC(C)C)NC(=O)[C@@H](NC(=O)[C@H](CCC(N)=O)NC(=O)[C@H](CC(C)C)NC(C)=O)[C@@H](C)O)CCCC=CCCC[C@@](C)(C(=O)N[C@@H](CC(C)C)C(=O)N[C@@H](Cc2ccc3ccccc3c2)C(N)=O)NC(=O)[C@H](CCCNC(=N)N)NC(=O)[C@H](CCC(N)=O)NC1=O,"male BALB/c mouse, plasma","intravenous, 5 mg/kg",AUC(0-inf),126000 ng·h/mL
Cc1ccc2cncc(N3CCc4c(cc(Cn5ccnc5)cc4-c4cn(C)nc4C(F)(F)F)C3=O)c2c1,"male CD-1 mouse, plasma","oral, 50 mg/kg",AUC(0-inf),36300 ng·h/mL
NC[C@@H]1O[C@H](O[C@H]2[C@@H](O)[C@H](O[C@@H]3[C@@H](O)[C@H](N)C[C@H](N)[C@H]3O[C@H]3O[C@H](CO)[C@@H](O)[C@H](O)[C@H]3N)O[C@@H]2CO)[C@H](N)[C@@H](O)[C@@H]1O,"male BALB/c mouse, plasma","intravenous, 15 mg/kg",AUC,30600 ng·h/mL
CC(C)(C)c1ccc(O)c(CN(Cc2cc(C(C)(C)C)ccc2O)C2CCC(NC(N)=O)CC2)c1 (stereo not drawn),"male C57BL/6 mouse, plasma","intraperitoneal, 5 mg/kg, single dose",AUC(0-inf),6180 ng·h/mL
Cc1nc(-c2cnc(NC(C)C)n(C)c2=O)ccc1Oc1ccnc(-c2cnn(C)c2)c1,"female mouse, plasma","oral, 30 mg/kg, single dose",AUC(0-t),179000 ng·h/mL
COC(=O)CN(CCCc1ccccc1)CC(=O)N[C@@H](Cc1c[nH]cn1)c1nc(C)no1,"male C57BL/6 mouse, plasma","intraperitoneal, 30 mg/kg",AUC,200 ng·h/mL
